BindingDB's records for doi:10.1021/acsmedchemlett.1c00308 (Uniformed Services University of The Health Sciences, 2021)

Test system: ERG (ERG oncoprotein, ETS transcription factor) in VCaP cells
Test: Inhibition of ERG in human VCaP cells after 48 hrs by Western blotting analysis
Outline: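 In VCaP prostate cancer cells, ERG and RIOK2 protein levels were measured by Western blot after treatment. IC50 values were derived from the concentration-response of protein inhibition.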

| SMILES | IC50 |
| --- | --- |
| O=S(=O)(O)c1cccc2c(S(=O)(=O)O)cccc12 | > 500 nM |
| Oc1ccc2ccccc2c1/N=N/c1nccs1 [DNDI1417016] | 310 nM |
